Assay outcomes from PubChem.
Kir21 inh = inhibitors of mouse Kir2.1 inward-rectifier potassium channel; P35561; B-score at 10 µM; HEK293-Kir2.1, FluxOR thallium flux fluorescence; hits give low values; AID 1672; actives 0.85% (n = 310,000);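 active = fluorescence ratio B-score at or below minus 3 SD of library scores, with starting-brightness B-score within 2 SD, cut at about -4.2 in these data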;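 note: channel flux triggered by added potassium and thallium sulfate stimulus; B-score of peak minus minimum fluorescence over baseline after thallium stimulus; more negative B-score means stronger Kir2.1 block with less thallium influx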
KCNK3 inh = human KCNK3 channel inhibition, primary screen | CHO-KCNK3 thallium flux, FluxOR fluorescence; hits give low values | actives 0.84% (n = 340,000) | O14649 | AID 602410 | B-score at 10 µM;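 active = B-score under library mean minus 4 SD, starting fluorescence ratio at most library mean plus 5 SD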;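 note: more negative B-score means stronger inhibition of thallium flux through KCNK3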
Target sequence (O14649 whole entry, looked up): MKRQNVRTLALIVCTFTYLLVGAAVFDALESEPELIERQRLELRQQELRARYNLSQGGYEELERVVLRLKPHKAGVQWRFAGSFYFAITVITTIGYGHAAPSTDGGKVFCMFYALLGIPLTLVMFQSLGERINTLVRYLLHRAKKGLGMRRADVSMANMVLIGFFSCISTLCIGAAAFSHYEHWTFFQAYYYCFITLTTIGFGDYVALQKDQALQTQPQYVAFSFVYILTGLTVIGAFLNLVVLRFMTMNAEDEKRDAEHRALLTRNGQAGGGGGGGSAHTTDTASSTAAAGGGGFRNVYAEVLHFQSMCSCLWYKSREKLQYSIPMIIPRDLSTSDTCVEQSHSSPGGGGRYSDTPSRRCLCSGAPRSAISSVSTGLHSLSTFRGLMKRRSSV
KCNK9 inh = blocks the human KCNK9 two-pore domain potassium channel; actives 1.2% (n = 310,000); Q9NPC2; HEK293 KCNK9, FluxOR thallium flux fluorescence; hits give low values; AID 488922; B-score at 10 µM;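 active = ratio B-score over 3 SD below the library mean, with starting fluorescence within 5 SD of its mean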;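 note: negative B-score means less thallium flux so channel inhibition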
KCNQ1 pot = human KCNQ1 channel potentiation or activation; P51787; CHO-K1 KCNQ1, thallium flux FluxOR fluorescence; hits give high values; B-score at 10 µM; actives 0.35% (n = 310,000); AID 2648;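 active = fluorescence ratio B-score, a plate-corrected score, at least three library SD, with initial intensity B-score within 5 SD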
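Material: CHO-K1 cells stably expressing KCNQ1. Medium: assay buffer for compound exposure, DMSO matched across wells. Reagent: K+/Tl+ depolarizing stimulus. Compound dosing: single-concentration screen. Times: 37 °C overnight plating, 90-min dark dye load, 20-min compound pretreatment. Technique: FluxOR Tl+ flux fluorescence.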
hERG rescue = hERG (human) protection from proarrhythmic block. CHO-hERG, FluxOR thallium flux, dofetilide IC70 present. activation (rescue from dofetilide block), less the hit threshold, % at 10 µM. actives 0.51% (n = 310,000). AID 1511;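 active = activation above the mean of controls blocked by dofetilide plus 5 SD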;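 note: thallium influx through hERG after potassium depolarization seen as dye fluorescence rise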
KCNQ1 inh = blocks the human KCNQ1 potassium channel; actives 1.3% (n = 310,000); B-score at 10 µM; CHO-K1 KCNQ1, FluxOR thallium flux fluorescence; hits give high values;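 active = compounds whose thallium flux B-score, printed positive for inhibition, exceeds three library SD while starting fluorescence stays within three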;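 note: channel opened by potassium depolarization with thallium stimulus after 20 min compound exposure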
* hit, by the source's call; i = inactive; · = no result given. A selection: hits, their analogues and other compounds. The true share with any hit is near 3.7%.

SMILES | Kir21 inh | KCNK3 inh | KCNK9 inh | KCNQ1 pot | hERG rescue | KCNQ1 inh
Cc1ccc(OCC(=O)N2CCCC(N3CCN(c4ccc(F)cc4)CC3)C2)cc1 (centres undefined) | 1 | i | i | i | -15 | i
O=C1NC(=O)N(c2ccc3c(c2)OCO3)C(=O)/C1=C\c1ccc(N2CCCCC2)o1 | -2 | i | i | i | -14 | 9*
O=P(Oc1ccccc1)(Oc1ccccc1)c1ccccc1 | -5.9* | i | i | i | -8 | i
COc1cccc(NP(=O)(Oc2ccccc2)Oc2ccccc2)c1 | -0.66 | i | i | i | -17 | i
COC(=O)C1=C(c2ccc(C(C)=O)cc2)C[C@@H]2CC[C@H]1N2C(=O)NC(C)C | · | i | · | · | · | ·
COc1ccc(C(c2ccc(OC)cc2)C(Cl)(Cl)Cl)cc1 | · | i | · | · | · | ·
O=C(c1ccc2c(c1)OCO2)C1CCCN(Cc2ccc(F)c(F)c2)C1 (centres undefined) | -0.24 | i | i | i | -13 | i
Cc1ccccc1N1C(=O)/C(=C/c2ccco2)C(=O)NC1=S | 0.55 | · | i | i | 13* | i
O=C1NC(=O)C(=Cc2ccc(-c3cc(Cl)ccc3[N+](=O)[O-])o2)C(=O)N1 | -0.33 | i | i | i | 24* | i
Nc1ccccc1C(=O)OCC(=O)N1CCc2ccccc21 | 0.07 | i | i | i | -3 | i
CC(=O)C1C2c3ccccc3O[C@@]1(C)N=c1s/c(=C/c3ccoc3)c(=O)n12 (some centres undefined) | -1 | i | i | i | -5 | 7*
COc1cc(C2(C#N)CCN(C)CC2)cc(OC)c1OC | · | i | · | · | · | ·
CCCCn1c(=O)c(C(=O)NCCc2ccccc2)c(O)c2ccccc21 | 0.08 | i | i | i | -6 | 7*
CCC(=O)c1cn(Cc2ccccc2)c2ccccc12 | 0.01 | i | i | i | -21 | i
N#CSCC(=O)N1c2ccccc2CCc2ccccc21 | -6.8* | i | -6.9* | i | -15 | i
CCCCOCCCn1c(N)c(C(=O)OC(C)COC)c2nc3ccccc3nc21 (centres undefined) | -0.22 | -11* | i | i | -1 | i
CC(C)c1ccc(C2NCc3ccccc3-n3cccc32)cc1 (centres undefined) | -0.19 | i | i | i | -10 | i
CN1CCN(CC#CCOc2ccc(Cl)cc2)CC1 | -0.99 | i | i | i | 9.8* | i
c1ccc2c(c1)CC1CNCc3cccc(c31)S2 (centres undefined) | -8.1* | i | i | i | -8 | i
CCCCCCOc1ccc(CN2CCN(C)CC2)cc1 | -4.8* | i | i | i | -12 | i
Cc1ccc(-c2cc(-c3ccc(C)cc3)[n+](C)o2)cc1 | 2.3 | i | i | i | -24 | i
O=P(Nc1cccc(Cl)c1)(Oc1ccccc1)Oc1ccccc1 | -0.01 | i | -7.6* | i | -49 | 6*
CN1C(=O)/C(=C\c2ccc(Br)s2)C(=O)NC1=S | -0.55 | i | i | i | 15* | i
CCC1C(c2ccccc2)NC(c2ccccc2)CC1(O)c1ccc(F)cc1 (centres undefined) | -4.5* | i | i | i | -19 | i
CC1CCCC(C)N1/N=C/c1c[nH]c2ccc(Br)cc12 (centres undefined) | -4.3* | i | i | i | -15 | 6*
SMILES | Kir21 inh | KCNK3 inh | KCNK9 inh | KCNQ1 pot | hERG rescue | KCNQ1 inh
Oc1ccccc1C1NCc2ccccc2-n2cccc21 (centres undefined) | -4.5* | i | i | i | -3 | i
NP(=O)(Nc1ccccc1)Nc1ccccc1 | · | i | · | · | · | ·
CNCCCc1ccccc1 | -0.03 | i | i | i | 6.5* | i
Cc1ccccc1N1C(=O)NC(=O)/C(=C/c2ccc(N3CCOCC3)o2)C1=O | -3.5 | i | i | i | -22 | 6*
Clc1ccccc1C1NCc2ccccc2-n2cccc21 (centres undefined) | -5.2* | i | i | i | -27 | i
CCCCn1c(=O)c(C(=O)NC(C)c2ccccc2)c(O)c2ccccc21 (centres undefined) | -0.75 | i | i | i | 0 | 6*
CN1CC(C(=O)c2ccc(Cl)cc2)C(c2ccc(Cl)cc2Cl)C1 (centres undefined) | -5* | i | i | i | -16 | i
O=C1NC(=S)NC(=O)C1c1ccccc1 | · | i | · | · | · | ·
CCC1([N+](=O)[O-])COP(N)(=O)OC1 (centres undefined) | · | i | · | · | · | ·
CCCCCn1c(=O)c(C(=O)NCc2ccncc2)c(O)c2ccccc21 | 1.4 | i | -7.9* | i | -6 | 8*
CCCC[N+]12CCC(CC1)C(C(=O)c1cccs1)C2 (centres undefined) | -4.9* | i | i | i | -6 | i
CC(N)C(=O)OC(C)(C)Cc1ccc(Cl)cc1 (centres undefined) | · | i | · | · | · | ·
O=C1NC(=S)N(c2ccccc2F)C(=O)/C1=C\c1cccs1 | 1.1 | i | i | i | 22* | i
CCC(=O)O[C@H]1CC[C@H]2[C@@H]3CCC4=CC(=O)CC[C@]4(C)[C@H]3CC[C@]12C | · | -8.7* | · | · | · | ·
CCCC1(CC(C)C)C(=O)NC(=S)NC1=O | · | i | · | · | · | ·
c1ccc(-c2[nH]c(-c3ccccc3)[n+](CC3CO3)c2-c2ccccc2)cc1 (centres undefined) | -6.8* | i | i | i | -22 | i
CC1CC2(C)C(CCC3C2CCC2(C)C(OP(=O)(N4CC4)N4CC4)CCC32)CC1=O (centres undefined) | · | i | · | · | · | ·
O=C(CCN1CC2CCC(CC2)C1)c1cccs1 | · | i | · | · | · | ·
COC1CCC(OC2CC(C3(C)CCC4(CC(O)C(C)C(C(C)/C=C(\C)C(=O)C(C)CC(C)C(=O)O)O4)O3)OC3(OC(C4OC(O)(CO)C(C)CC4C)CC3C)C2C)OC1C (centres undefined) | · | i | · | · | · | ·
CCOC(=O)c1cc2c(cn1)[C@H](CCO)NC2 | · | i | · | · | · | ·
CC12CCC3C(CCC4(O)CC(O)CCC34C=NO)C1(O)CCC2C1=COC(=O)C1 (centres undefined) | · | i | · | · | · | ·
CN1C(=O)C(=Cc2ccc(N3CCCCCC3)o2)C(=O)N(C)C1=S | · | i | · | · | · | ·
CCC1(CC)C(=O)NC(=O)N(CCc2ccccn2)C1=O | · | i | · | · | · | ·
COC(=O)C1C2c3ccccc3OC1(C)N=c1s/c(=C/c3cn(C)nc3C)c(=O)n12 (centres undefined) | -0.02 | i | i | i | 0 | i
